Results from ChEMBL document CHEMBL1153576, “Novel ureas and thioureas of 15-membered azalides with antibacterial activity against key respiratory pathogens” (Eur J Med Chem, 2009).
Values after ≈ are worked out from the molar mass of the structure shown.

How the values were obtained:
Format in all cases: functional
[1] = test system: Streptococcus pyogenes; test: Antibacterial activity against inducible macrolide-lincosamide-streptogramin-resistant Streptococcus pyogenes 16 to 22 hrs by broth microdilution method
Procedure, shortened: (§1)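 Two-fold serial dilutions in microdilution trays, following the CLSI dilution standard for aerobic bacteria. Medium was Mueller–Hinton broth with 5% horse serum for streptococci. Stocks were made at 5 mg/ml in DMF. Inoculum came from a direct colony suspension adjusted by turbidity to about 5 × 10⁴ CFU/well final. Incubation was at 35 °C for 16–22 h. MIC is the lowest concentration completely inhibiting growth (99% inhibition).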

[2] = test system: Streptococcus pneumoniae; test: Antibacterial activity against erythromycin-susceptible Streptococcus pneumoniae after 16 to 22 hrs by broth microdilution method
Procedure, shortened: (§2)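 Streptococci tested by CLSI broth microdilution in Mueller–Hinton broth with 5% horse serum, using two-fold serial dilutions. Compounds were dissolved in DMF at 5 mg/ml (stock). Inoculum was a turbidity-adjusted direct colony suspension giving about 5 × 10⁴ CFU/well. Trays were held at 35 °C for 16–22 h. MIC is the lowest concentration completely inhibiting growth (99%).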

[3] = test system: Haemophilus influenzae; test: Antibacterial activity against Haemophilus influenzae ATCC 49247 after 16 to 22 hrs by broth dilution method
Procedure, shortened: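 Microdilution trays following the CLSI standard, with two-fold serial dilutions in supplemented broth suited to H. influenzae. DMF stocks at 5 mg/ml. Inoculum prepared from a turbidity-adjusted direct colony suspension to about 5 × 10⁴ CFU/well final. Incubated at 35 °C for 16–22 h. MIC is the lowest concentration giving complete (99%) growth inhibition.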

[4] = test system: Staphylococcus aureus; test: Antibacterial activity against Staphylococcus aureus ATCC 29213 after 16 to 22 hrs by broth microdilution method
Procedure, shortened: (§3)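 Broth microdilution per the CLSI approved standard (sixth edition), using two-fold serial dilutions of compound in Mueller–Hinton broth. Stocks at 5 mg/ml in DMF. Inoculum came from a direct colony suspension adjusted by turbidity to about 5 × 10⁴ CFU/well final. Trays were incubated at 35 °C for 16–22 h. MIC is the lowest concentration completely inhibiting growth (99% inhibition).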

[5] = test system: Streptococcus pyogenes; test: Antibacterial activity against efflux-mediated macrolide-resistance Streptococcus pyogenes after 16 to 22 hrs by broth microdilution method; procedure, shortened: as §1
[6] = test system: Moraxella catarrhalis; test: Antibacterial activity against Moraxella catarrhalis ATCC 23246 after 16 to 22 hrs by broth dilution method; procedure, shortened: as §3
[7] = test system: Streptococcus pyogenes; test: Antibacterial activity against erythromycin-susceptible Streptococcus pyogenes after 16 to 22 hrs by broth microdilution method; procedure, shortened: as §2
[8] = test system: Streptococcus pneumoniae; test: Antibacterial activity against constitutive macrolide-lincosamide-streptogramin-resistant Streptococcus pneumoniae after 16 to 22 hrs by broth microdilution method; procedure, shortened: as §1
[9] = test system: Enterococcus faecalis; test: Antibacterial activity against Enterococcus faecalis ATCC 29212 after 16 to 22 hrs by broth dilution method; procedure, shortened: as §3
[10] = test system: Escherichia coli; test: Antibacterial activity against Escherichia coli ATCC 25922 after 16 to 22 hrs by broth dilution method; procedure, shortened: as §3
[11] = test system: Streptococcus pneumoniae; test: Antibacterial activity against efflux-mediated macrolide-resistant Streptococcus pneumoniae after 16 to 22 hrs by broth microdilution method; procedure, shortened: as §1

SMILES | MIC [1] | MIC [2] | MIC [3] | MIC [4] | MIC [5] | MIC [6] | MIC [7] | MIC [8] | MIC [9] | MIC [10] | MIC [11]
CC[C@H]1OC(=O)[C@H](C)[C@@H](O[C@H]2C[C@@](C)(OC)[C@@H](O)[C@H](C)O2)[C@H](C)[C@@H](O[C@@H]2O[C@H](C)C[C@H](N(C)C)[C@H]2O)[C@](C)(O)C[C@@H](C)CN(CCCNC(=S)NCCc2ccccc2)[C@H](C)[C@@H](O)[C@]1(C)O | 4 µg/mL (≈ 4.19 µM) | ≤ 0.125 µg/mL | 2 µg/mL (≈ 2.09 µM) | 1 µg/mL (≈ 1.05 µM) | 4 µg/mL (≈ 4.19 µM) | 1 µg/mL (≈ 1.05 µM) | ≤ 0.125 µg/mL | > 64 µg/mL | 16 µg/mL (≈ 16.7 µM) | 32 µg/mL (≈ 33.5 µM) | 8 µg/mL (≈ 8.37 µM)
CC[C@H]1OC(=O)[C@H](C)[C@@H](O[C@H]2C[C@@](C)(OC)[C@@H](O)[C@H](C)O2)[C@H](C)[C@@H](O[C@@H]2O[C@H](C)C[C@H](N(C)C)[C@H]2O)[C@](C)(O)C[C@@H](C)CN(CCCNC(=O)Nc2ccccc2)[C@H](C)[C@@H](O)[C@]1(C)O | 4 µg/mL (≈ 4.39 µM) | ≤ 0.125 µg/mL | 8 µg/mL (≈ 8.78 µM) | 0.25 µg/mL (≈ 0.274 µM) | 16 µg/mL (≈ 17.6 µM) | 2 µg/mL (≈ 2.19 µM) | ≤ 0.125 µg/mL | > 64 µg/mL | 16 µg/mL (≈ 17.6 µM) | 8 µg/mL (≈ 8.78 µM) | 16 µg/mL (≈ 17.6 µM)
CC[C@H]1OC(=O)[C@H](C)[C@@H](O[C@H]2C[C@@](C)(OC)[C@@H](O)[C@H](C)O2)[C@H](C)[C@@H](O[C@@H]2O[C@H](C)C[C@H](N(C)C)[C@H]2O)[C@](C)(O)C[C@@H](C)CN(CCCNC(=S)Nc2ccccc2)[C@H](C)[C@@H](O)[C@]1(C)O | 8 µg/mL (≈ 8.63 µM) | ≤ 0.125 µg/mL | 4 µg/mL (≈ 4.31 µM) | 0.5 µg/mL (≈ 0.539 µM) | 16 µg/mL (≈ 17.3 µM) | 2 µg/mL (≈ 2.16 µM) | ≤ 0.125 µg/mL | > 64 µg/mL | 8 µg/mL (≈ 8.63 µM) | 8 µg/mL (≈ 8.63 µM) | 16 µg/mL (≈ 17.3 µM)
CC[C@H]1OC(=O)[C@H](C)[C@@H](O[C@H]2C[C@@](C)(OC)[C@@H](O)[C@H](C)O2)[C@H](C)[C@@H](O[C@@H]2O[C@H](C)C[C@H](N(C)C)[C@H]2O)[C@](C)(O)C[C@@H](C)CN(CCCN(CCC#N)C(=O)NC(C)C)[C@H](C)[C@@H](O)[C@]1(C)O | 32 µg/mL (≈ 34.4 µM) | ≤ 0.125 µg/mL | 4 µg/mL (≈ 4.3 µM) | 4 µg/mL (≈ 4.3 µM) | 32 µg/mL (≈ 34.4 µM) | 0.5 µg/mL (≈ 0.537 µM) | ≤ 0.125 µg/mL | > 64 µg/mL | 64 µg/mL (≈ 68.8 µM) | 16 µg/mL (≈ 17.2 µM) | 32 µg/mL (≈ 34.4 µM)
CC[C@H]1OC(=O)[C@H](C)[C@@H](O[C@H]2C[C@@](C)(OC)[C@@H](O)[C@H](C)O2)[C@H](C)[C@@H](O[C@@H]2O[C@H](C)C[C@H](N(C)C)[C@H]2O)[C@](C)(O)C[C@@H](C)CN(CCCNC(=O)NCc2ccccc2)[C@H](C)[C@@H](O)[C@]1(C)O | 4 µg/mL (≈ 4.32 µM) | ≤ 0.125 µg/mL | 2 µg/mL (≈ 2.16 µM) | 0.5 µg/mL (≈ 0.54 µM) | 8 µg/mL (≈ 8.65 µM) | 1 µg/mL (≈ 1.08 µM) | ≤ 0.125 µg/mL | > 64 µg/mL | 16 µg/mL (≈ 17.3 µM) | 8 µg/mL (≈ 8.65 µM) | 16 µg/mL (≈ 17.3 µM)
CC[C@H]1OC(=O)[C@H](C)[C@@H](O[C@H]2C[C@@](C)(OC)[C@@H](O)[C@H](C)O2)[C@H](C)[C@@H](O[C@@H]2O[C@H](C)C[C@H](N(C)C)[C@H]2O)[C@](C)(O)C[C@@H](C)CN(CCCNC(=S)NCc2ccccc2)[C@H](C)[C@@H](O)[C@]1(C)O | 4 µg/mL (≈ 4.25 µM) | ≤ 0.125 µg/mL | 2 µg/mL (≈ 2.12 µM) | 0.5 µg/mL (≈ 0.531 µM) | 4 µg/mL (≈ 4.25 µM) | 1 µg/mL (≈ 1.06 µM) | ≤ 0.125 µg/mL | 64 µg/mL (≈ 68 µM) | 8 µg/mL (≈ 8.5 µM) | 16 µg/mL (≈ 17 µM) | 8 µg/mL (≈ 8.5 µM)
CC[C@H]1OC(=O)[C@H](C)[C@@H](O[C@H]2C[C@@](C)(OC)[C@@H](O)[C@H](C)O2)[C@H](C)[C@@H](O[C@@H]2O[C@H](C)C[C@H](N(C)C)[C@H]2O)[C@](C)(O)C[C@@H](C)CN(CCCNC(=S)Nc2cccc3ccccc23)[C@H](C)[C@@H](O)[C@]1(C)O | 4 µg/mL (≈ 4.09 µM) | ≤ 0.125 µg/mL | 2 µg/mL (≈ 2.05 µM) | 1 µg/mL (≈ 1.02 µM) | 4 µg/mL (≈ 4.09 µM) | 1 µg/mL (≈ 1.02 µM) | ≤ 0.125 µg/mL | > 64 µg/mL | 8 µg/mL (≈ 8.19 µM) | 8 µg/mL (≈ 8.19 µM) | 4 µg/mL (≈ 4.09 µM)
CC[C@H]1OC(=O)[C@H](C)[C@@H](O[C@H]2C[C@@](C)(OC)[C@@H](O)[C@H](C)O2)[C@H](C)[C@@H](O[C@@H]2O[C@H](C)C[C@H](N(C)C)[C@H]2O)[C@](C)(O)C[C@@H](C)CN(CCCNC(=O)Nc2ccc3ccccc3c2)[C@H](C)[C@@H](O)[C@]1(C)O | 2 µg/mL (≈ 2.08 µM) | ≤ 0.125 µg/mL | 2 µg/mL (≈ 2.08 µM) | 1 µg/mL (≈ 1.04 µM) | 4 µg/mL (≈ 4.16 µM) | 0.25 µg/mL (≈ 0.26 µM) | ≤ 0.125 µg/mL | 16 µg/mL (≈ 16.6 µM) | 8 µg/mL (≈ 8.32 µM) | 16 µg/mL (≈ 16.6 µM) | 4 µg/mL (≈ 4.16 µM)
CC[C@H]1OC(=O)[C@H](C)[C@@H](O[C@H]2C[C@@](C)(OC)[C@@H](O)[C@H](C)O2)[C@H](C)[C@@H](O[C@@H]2O[C@H](C)C[C@H](N(C)C)[C@H]2O)[C@](C)(O)C[C@@H](C)CN(CCCNC(=O)NC(C)C)[C@H](C)[C@@H](O)[C@]1(C)O | 8 µg/mL (≈ 9.12 µM) | ≤ 0.125 µg/mL | 16 µg/mL (≈ 18.2 µM) | 2 µg/mL (≈ 2.28 µM) | 32 µg/mL (≈ 36.5 µM) | 1 µg/mL (≈ 1.14 µM) | ≤ 0.125 µg/mL | > 64 µg/mL | 32 µg/mL (≈ 36.5 µM) | 16 µg/mL (≈ 18.2 µM) | 32 µg/mL (≈ 36.5 µM)
CC[C@H]1OC(=O)[C@H](C)[C@@H](O[C@H]2C[C@@](C)(OC)[C@@H](O)[C@H](C)O2)[C@H](C)[C@@H](O[C@@H]2O[C@H](C)C[C@H](N(C)C)[C@H]2O)[C@](C)(O)C[C@@H](C)CN(CCCNC(=O)NCCc2ccccc2)[C@H](C)[C@@H](O)[C@]1(C)O | 8 µg/mL (≈ 8.52 µM) | ≤ 0.125 µg/mL | 16 µg/mL (≈ 17 µM) | 1 µg/mL (≈ 1.06 µM) | 32 µg/mL (≈ 34.1 µM) | 2 µg/mL (≈ 2.13 µM) | ≤ 0.125 µg/mL | > 64 µg/mL | 16 µg/mL (≈ 17 µM) | 16 µg/mL (≈ 17 µM) | 32 µg/mL (≈ 34.1 µM)
CC[C@H]1OC(=O)[C@H](C)[C@@H](O[C@H]2C[C@@](C)(OC)[C@@H](O)[C@H](C)O2)[C@H](C)[C@@H](O[C@@H]2O[C@H](C)C[C@H](N(C)C)[C@H]2O)[C@](C)(O)C[C@@H](C)CN(CCCNC(=S)NCCCc2ccccc2)[C@H](C)[C@@H](O)[C@]1(C)O | 4 µg/mL (≈ 4.13 µM) | ≤ 0.125 µg/mL | 2 µg/mL (≈ 2.06 µM) | 0.5 µg/mL (≈ 0.516 µM) | 4 µg/mL (≈ 4.13 µM) | 1 µg/mL (≈ 1.03 µM) | ≤ 0.125 µg/mL | > 64 µg/mL | 16 µg/mL (≈ 16.5 µM) | 16 µg/mL (≈ 16.5 µM) | 8 µg/mL (≈ 8.25 µM)
CC[C@H]1OC(=O)[C@H](C)[C@@H](O[C@H]2C[C@@](C)(OC)[C@@H](O)[C@H](C)O2)[C@H](C)[C@@H](O[C@@H]2O[C@H](C)C[C@H](N(C)C)[C@H]2O)[C@](C)(O)C[C@@H](C)CN(CCCNC(=O)NC(C)c2cccc3ccccc23)[C@H](C)[C@@H](O)[C@]1(C)O (some centres not stated) | 2 µg/mL (≈ 2.02 µM) | ≤ 0.125 µg/mL | 2 µg/mL (≈ 2.02 µM) | 1 µg/mL (≈ 1.01 µM) | 8 µg/mL (≈ 8.09 µM) | 0.25 µg/mL (≈ 0.253 µM) | ≤ 0.125 µg/mL | 16 µg/mL (≈ 16.2 µM) | 8 µg/mL (≈ 8.09 µM) | 32 µg/mL (≈ 32.3 µM) | 16 µg/mL (≈ 16.2 µM)
